From ChEMBL document CHEMBL1127092, “Crystal and molecular structure and in vitro antiproliferative and antitumor activity of two organotin (IV) carbohydrate compounds” (J Med Chem, 1993)

Tests used:
Assay type in all cases: functional, cell-based, Mus musculus
L1210 = assay: Antitumor activity against L1210 cell line determined by reduction of the [3H]thymidine incorporation after a 24-h incubation period
Procedure, shortened: (§1)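 Mouse ascites tumor cells harvested 7 days after i.p. transplantation, washed, preincubated 4 h at 2.10^5 cells/mL in RPMI 1640 with 10% FCS and 1 mM glutamine under 5% CO2. Cells then exposed to compounds (ethanol stocks diluted in medium) for 24 h at 37°C. [3H]TdR (0.5 μCi) was added […] and cells were harvested 8 h later. Values are means of two experiments, each in 4-fold.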

MOPC 315 = assay: Antitumor activity against MOPC315 cell line determined by reduction of the [3H]thymidine incorporation after a 24-h incubation period; procedure, shortened: as §1
P815 = assay: Antitumor activity against P815 cell line determined by reduction of the [3H]thymidine incorporation after a 24-h incubation period; procedure, shortened: as §1

Substance: 5-(2,2-Dimethyl-[1,3]dioxolan-4-yl)-2,2-dimethyl-6-triphenylstannanyl-tetrahydro-furo[2,3-d][1,3]dioxol-6-ol
- IC50 (L1210): 760 nM
- IC50 (MOPC 315): 670 nM
- IC50 (P815): 540 nM

Substance: 5-(2,2-Dimethyl-[1,3]dioxolan-4-yl)-2,2-dimethyl-6-[(triphenylstannanyl)-methyl]-tetrahydro-furo[2,3-d][1,3]dioxol-6-ol
- IC50 (L1210): > 5000 nM
- IC50 (MOPC 315): > 5000 nM
- IC50 (P815): > 5000 nM

Substance: TRIPHENYLTIN CHLORIDE
- IC50 (L1210): 180 nM
- IC50 (MOPC 315): 200 nM
- IC50 (P815): 130 nM
